Measurements gathered from unrelated publications.
Each line is one published result; the experiments were not run side by side.
FLT3 F691L/ITD: Receptor-type tyrosine-protein kinase FLT3 (FLT3, Homo sapiens, UniProt P36888, F691L/ITD)
FLT3: Receptor-type tyrosine-protein kinase FLT3 (FLT3, Homo sapiens, UniProt P36888)
FLT3 D835Y: Receptor-type tyrosine-protein kinase FLT3 (FLT3, Homo sapiens, UniProt P36888, D835Y)
FLT3 N841I: Receptor-type tyrosine-protein kinase FLT3 (FLT3, Homo sapiens, UniProt P36888, N841I)
FLT3 autoinhibited: Receptor-type tyrosine-protein kinase FLT3, autoinhibited (FLT3, Homo sapiens, UniProt P36888)
FLT3 K663Q: Receptor-type tyrosine-protein kinase FLT3 (FLT3, Homo sapiens, UniProt P36888, K663Q)
FLT3 ITD: Receptor-type tyrosine-protein kinase FLT3 (FLT3, Homo sapiens, UniProt P36888, ITD)
FLT3 D835H: Receptor-type tyrosine-protein kinase FLT3 (FLT3, Homo sapiens, UniProt P36888, D835H)
FLT3 R834Q: Receptor-type tyrosine-protein kinase FLT3 (FLT3, Homo sapiens, UniProt P36888, R834Q)

CC(=O)Nc1c(C(C)=O)c(=O)n(C)c2nc(-c3ccc(Cl)cc3Cl)c(-c3ccc(Cl)cc3)cc12  remaining binding (FLT3 F691L/ITD; cell-free assay, competition with immobilised ligand; 1 µM): 100%
CC(C)c1ccc(NC(=O)c2cccs2)c(-c2nc3ccccc3[nH]c2=O)c1  activity vs control (FLT3; enzyme activity, inhibitor; 1 µM): 51%
Cc1cnc(NC2CCOCC2)nc1-n1cnc(C(=O)NC(CN)c2cc(F)cc(Cl)c2)c1 (stereo not shown)  remaining activity (FLT3 D835Y; enzyme activity, inhibitor, radiometric; 1 µM): 105%
O=C(NCCCN1CCOCC1)c1ccc(Nc2nccc(-c3cc4ccccc4s3)n2)cc1  remaining binding (FLT3 N841I; binding, competition with immobilised ligand; 1 µM): 9.2%
CN(C)c1ncc(F)c(-c2cnn3ncccc23)n1  remaining binding (FLT3 D835Y; binding; 1 µM): 100%
CC(C)(C)c1nc(-c2cccc(NS(=O)(=O)c3c(F)cccc3F)c2F)c(-c2ccnc(N)n2)s1  remaining activity (FLT3; enzyme activity, inhibitor, radiometric; 1 µM): 117%
Cc1cnn2ncc(-c3ccnc(N(C)C)n3)c2c1  remaining binding (FLT3 autoinhibited; binding; 1 µM): 84%
Cc1cc(NC(=O)c2cccc3cc(-c4cccc5[nH]nc(N)c45)ccc23)ccc1F  activity vs control (FLT3 D835Y; enzyme activity, inhibitor; 0.1 µM): 98%
O=C(NCCCN1CCOCC1)c1ccc(Nc2ncc(Cl)c(-c3ccc(Cl)s3)n2)cc1  remaining binding (Receptor-type tyrosine-protein kinase FLT3 (FLT3, Homo sapiens, UniProt P36888, D835V); binding, competition with immobilised ligand; 1 µM): 1.3%
O=[N+]([O-])c1cccc2[nH]c(CNc3nc(N4CCOCC4)nc4c3ncn4-c3ccsc3)nc12  binding vs control (FLT3 K663Q; binding, competition with immobilised ligand; 10 µM): 5.2%
N#CCCc1ccc2c(c1)-c1[nH]c3ccc([N+](=O)[O-])cc3c1CC(=O)N2  remaining signal (FLT3; cell-free assay; 0.5 µM): 15.1%
O=C1NC(c2ccccn2)Sc2ccccc21 (stereo not shown)  remaining binding (Receptor-type tyrosine-protein kinase FLT3 (FLT3, Homo sapiens, UniProt P36888, D835V/ITD); cell-free assay, competition with immobilised ligand; 1 µM): 83%
O=C1Nc2ccc(Cl)cc2C1=Cc1cc(Cl)c(O)c(Cl)c1  remaining signal (FLT3; cell-free assay; 0.5 µM): 26.5%
CN([C@@H]1CCc2c(CC(=O)O)c3cc(S(C)(=O)=O)ccc3n2C1)S(=O)(=O)c1ccc(F)cc1  remaining binding (FLT3 N841I; cell-free assay, competition with immobilised ligand; 1 µM): 100%
O=C(c1ccc(Nc2ncc(Cl)c(-c3cc4ccccc4s3)n2)cc1)N1CCC(N2CCCC2)CC1  remaining binding (FLT3; binding, competition with immobilised ligand; 1 µM): 2.5%
Cc1cnc(-c2ccc(-c3ccc(NC(=O)Nc4c(F)cc(F)cc4F)cc3F)c3c2C(=O)NC3)[nH]1  activity vs control (FLT3 ITD; enzyme activity, inhibitor; 1 µM, 90 min): 1.6%
CCN(CC)CCNC(=O)c1c(C)[nH]c(/C=C2\C(=O)Nc3ccc(F)cc32)c1C  remaining activity (FLT3; enzyme activity, inhibitor; 0.1 µM): 1%
C[C@H]1CCN(c2nccc(-c3cnn4ncccc34)n2)C1  remaining binding (FLT3 D835Y; binding; 1 µM): 81%
O=C(c1ccc(Nc2nccc(-c3cc4ccccc4s3)n2)cc1)N1CCC(N2CCCC2)CC1  remaining binding (FLT3 F691L/ITD; binding, competition with immobilised ligand; 1 µM): 19%
O=C(Nc1cnn(-c2csc(C(=O)NC3COC3)c2)c1)Nc1c(F)cccc1Cl  remaining activity (FLT3; enzyme activity, inhibitor; 5 µM): 99.2%
COc1cc2c(Nc3ccc(Br)cc3F)ncnc2cc1OCC1CCN(C)CC1  remaining signal (FLT3; cell-free assay; 0.5 µM): 43.7%
CCCCN(CCCC)C(=O)CN1C[C@H](c2cc(OC)c3c(c2)OCO3)[C@@H](C(=O)O)[C@@H]1CC(C)(C)CCC  remaining binding (FLT3 autoinhibited; cell-free assay, competition with immobilised ligand; 1 µM): 76%
CC1CCCN1c1nccc(-c2cnn3ncccc23)n1 (stereo not shown)  remaining binding (FLT3 D835H; binding; 1 µM): 90%
Cc1ccc(C(=O)Nc2ccc(CN3CCN(C)CC3)c(C(F)(F)F)c2)cc1C#Cc1cnc2cccnn12  remaining activity (FLT3 N841I; enzyme activity, inhibitor; 23.5 nM): 0%
CN(CCCC(F)(F)F)c1nccc(-c2cnn3ncccc23)n1  remaining binding (FLT3 D835H; binding; 1 µM): 96%
C[C@H](c1ccnc(Nc2nc3ccc(-c4cc(N(C)C)ncn4)cc3[nH]2)c1)N1CCN(C(=O)CC(F)(F)F)CC1  remaining binding (FLT3; cell-free assay, competition with immobilised ligand; 0.1 µM): 67%
N[C@H]1CCN(c2nccc(-c3cnn4ncccc34)n2)C1  remaining binding (FLT3 autoinhibited; binding; 1 µM): 99%
COc1cc2ncnc(Nc3ccc(F)c(Cl)c3)c2cc1OCCCN1CCOCC1  remaining signal (FLT3; cell-free assay; 0.5 µM): 56.5%
Cc1c(C(=O)O)cc(-c2ccc(C3CCNCC3)cc2)c2ccc(-c3ccc(C(F)(F)F)cc3)cc12  remaining binding (FLT3 R834Q; binding, competition with immobilised ligand; 1 µM): 100%
Cc1cnc(Nc2ccc(C(=O)N3CCC(N4CCCC4)CC3)cc2)nc1-c1cc2ccccc2s1  remaining binding (FLT3 K663Q; binding, competition with immobilised ligand; 1 µM): 2.2%
c1cnn2ncc(-c3ccnc(N4CCC45COC5)n3)c2c1  remaining binding (FLT3 R834Q; binding; 1 µM): 82%
O=C(c1ccc(Nc2ncc(Cl)c(-c3ccc(Cl)s3)n2)cc1)N1CCC(N2CCCC2)CC1  remaining binding (FLT3 F691L/ITD; binding, competition with immobilised ligand; 1 µM): 1.8%
Nc1ncnc2occ(-c3ccc(NC(=O)Nc4cc(C(F)(F)F)ccc4F)cc3)c12  remaining signal (FLT3; cell-free assay, inhibitor; 20 µM): 1.8%
O=c1nc(-c2ccccn2)sc2ccccc12  remaining binding (FLT3 N841I; binding, competition with immobilised ligand; 1 µM): 74%
CCCOc1ccc(OC)c(F)c1C(=O)c1ccc(C(=O)N[C@@H]2CNC[C@H]2NC(=O)c2ccc3[nH]ncc3c2)cc1  remaining activity (FLT3 D835Y; enzyme activity, inhibitor; 10 µM): 12%
C[C@H](c1ccc(F)cc1)N(Cc1cccc(C(=O)O)c1)C(=O)c1cnc2ccccc2c1  remaining binding (FLT3 ITD; cell-free assay, competition with immobilised ligand; 1 µM): 100%
Cc1ccc(NC(=O)c2ccc(C)c(C(F)(F)F)c2)cc1C#Cc1nn(C2CCC(O)CC2)c2ncnc(N)c12 (stereo not shown)  remaining activity (FLT3 D835Y; enzyme activity, inhibitor; 10 µM): 118%
